# Experimental data from different studies.
# RET: Proto-oncogene tyrosine-protein kinase receptor Ret (RET, Homo sapiens, UniProt P07949)
# ASH1L: Histone-lysine N-methyltransferase ASH1L (ASH1L, Homo sapiens, UniProt Q9NR48)
# BAZ2A bromodomain: Bromodomain adjacent to zinc finger domain protein 2A, bromodomain (BAZ2A, Homo sapiens, UniProt Q9UIF9)
# Nos2: Nitric oxide synthase, inducible (Nos2, Mus musculus, UniProt P29477)
# MARK4: MAP/microtubule affinity-regulating kinase 4 (MARK4, Homo sapiens, UniProt Q96L34)
# LATS2: Serine/threonine-protein kinase LATS2 (LATS2, Homo sapiens, UniProt Q9NRM7)
Compound,target,test,conditions,endpoint,result
COc1ccccc1NC(=O)Nc1ccc2nc(NC(=O)c3ccccc3)sc2c1,RET,"enzyme activity, inhibitor, radiometric",0.1 µM,remaining activity,113%
C[S+]([O-])c1ccc(-c2nc(-c3ccncc3)c(-c3ccc(F)cc3)[nH]2)cc1 (stereo not shown),ASH1L,"thermal stability, DSF",10 µM,ΔTm,0.31 °C
Nc1ncnc2occ(-c3ccc(NC(=O)Nc4cc(C(F)(F)F)ccc4F)cc3)c12,"Phosphatidylinositol 5-phosphate 4-kinase type-2 gamma (PIP4K2C, Homo sapiens, UniProt Q8TBX8)",cell-free assay,20 µM,remaining signal,24%
CC(C)[C@@H]1NC(=O)[C@@H]2CCCN2C(=O)[C@H](Cc2ccccc2)NC(=O)CSC[C@@H](C(=O)N[C@@H](Cc2ccc(O)cc2)C(N)=O)NC(=O)[C@H](Cc2c[nH]c3ccccc23)NC(=O)[C@H](CCCCN)NC(=O)[C@H](Cc2ccccc2)N(C)C(=O)[C@H](Cc2ccccc2)NC1=O,"Stimulator of interferon genes protein (STING1, Homo sapiens, UniProt Q86WV6, H232R)","thermal stability, DSF",200 µM,ΔTm,5.83 °C
NS(=O)(=O)c1ccc(Nc2nc(-c3ccc(F)cc3)c3ccccc3n2)cc1,BAZ2A bromodomain,"binding, competition with immobilised ligand",1 µM,remaining binding,71%
CC(=O)C(Cl)C(C)=O,Nos2,"enzyme activity, inhibitor",1 mM,inhibition,> 40%
Cc1nn(CC(F)(F)F)cc1Nc1ncc(Br)c(NCc2ccc(S(N)(=O)=O)cc2)n1,MARK4,"enzyme activity, inhibitor, radiometric",1 µM,remaining activity,79%
Cc1cc2c(cc1N1C(=O)c3cccc4c(Cl)ccc(c34)C1=O)n(C)c(=O)n2C,ASH1L,"thermal stability, DSF",10 µM,ΔTm,1.2 °C
O=C(CCCCCCCCc1ccc(O)c(O)c1)c1c(O)cccc1O,"Bifunctional epoxide hydrolase 2 (EPHX2, Homo sapiens, UniProt P34913)","enzyme activity, inhibitor, fluorescence",100 µM,inhibition,90.9%
COCC(=O)Nc1cc(C(=O)N(C)CCc2c(C)n[nH]c2C)c2c(c1)ncn2Cc1ccc(F)cc1,RET,"enzyme activity, inhibitor, radiometric",0.1 µM,remaining activity,118%
Cc1nn(C)c2ncc(C(=O)NC(=O)Nc3ccc(F)c(C(F)(F)F)c3)cc12,"C-C chemokine receptor type 4 (CCR4, Homo sapiens, UniProt P51679)","ligand displacement, radioligand",10 µM,inhibition,< 10%
CN1CCc2cc(Nc3ncc(C4CC4)c(NCCCNC(=O)C4CCC4)n3)ccc2C1,MARK4,"enzyme activity, inhibitor, radiometric",1 µM,remaining activity,3%
C=C(F)[C@@](N)(CCCCN)C(=O)O,"Lysine decarboxylase (Hafnia alvei, UniProt P05033)","enzyme activity, inhibitor, absorbance",,KI (inactivation),470 µM
N#Cc1ccc(/C=C/CN(CC[C@H](N)C(=O)O)C[C@H]2O[C@@H](n3cnc4c(N)ncnc43)[C@H](O)[C@@H]2O)cc1,"Phenylethanolamine N-methyltransferase (PNMT, Homo sapiens, UniProt P11086)","enzyme activity, inhibitor",10 µM,activity vs control,67%
CC(=O)c1cccc(NC(=O)Nc2cc3c(cc2Oc2ccccc2)n(C)c(=O)n3C)c1,RET,"enzyme activity, inhibitor, radiometric",0.1 µM,remaining activity,104%
O=c1cc(CCl)occ1O,Nos2,"enzyme activity, inhibitor",1 mM,inhibition,> 40%
O=C(Nc1ccc(NC(=O)c2ccco2)cc1C(F)(F)F)Nc1ccc(NC(=O)c2ccco2)cc1C(F)(F)F,RET,"enzyme activity, inhibitor, radiometric",0.1 µM,remaining activity,123%
CN(C)C1CCN(CC#Cc2nn(C3CCCC3)c3nc(NCc4ccccc4)ncc23)C1 (stereo not shown),"Tyrosine-protein kinase Lck (LCK, Homo sapiens, UniProt P06239)","enzyme activity, inhibitor, FRET",10 µM,inhibition,78%
Cc1ccc(C(=O)Nc2ccc(CN3CCN(C)CC3)c(C(F)(F)F)c2)cc1C#Cc1cnc2cccnn12,"Citron Rho-interacting kinase (CIT, Homo sapiens, UniProt O14578)","enzyme activity, inhibitor",23.5 nM,remaining activity,64%
Cn1cncc1C1=CN(c2ncnc3[nH]cnc23)CCS1,LATS2,"enzyme activity, inhibitor, radiometric",2 µM,inhibition,92.9%
CCOC(=O)N1CCN(c2nc(Nc3ccc(C)cc3)c3nn[nH]c3n2)CC1,RET,"enzyme activity, inhibitor, radiometric",10 µM,remaining activity,154%
COc1cc(-c2cc(-c3ccc(N4CCNCC4)cc3)cnc2C)cc(OC)c1OC,LATS2,"enzyme activity, inhibitor",0.1 µM,inhibition,1%
COc1ccc(OC)c(NC(=O)Nc2cc(OC)c3nc(NC(=O)c4ccccc4)sc3c2)c1,RET,"enzyme activity, inhibitor, radiometric",10 µM,remaining activity,94.4%
Cc1cnc(Nc2ccc(OCCN3CCCC3)cc2)nc1Nc1cccc(S(=O)(=O)NC(C)(C)C)c1,BAZ2A bromodomain,"thermal stability, DSF",10 µM,ΔTm,-0.11 °C
CC(=O)c1cccc(NC(=O)Cc2csc(NC(=O)Nc3cccc(Cl)c3)n2)c1,RET,"enzyme activity, inhibitor, radiometric",0.1 µM,remaining activity,116%
Oc1ccc(-c2nc(-c3ccncc3)c(-c3ccc(F)cc3)[nH]2)cc1,ASH1L,"thermal stability, DSF",10 µM,ΔTm,0.27 °C
CO[C@]1(C(=O)N[C@@H](C)c2ccc(-n3cc(F)cn3)nc2)CC[C@H](c2nc(C)cc(Nc3cc(C)[nH]n3)n2)CC1,RET,"thermal stability, DSF",10 µM,ΔTm,11.6 °C
COc1ccc(NC(=O)Nc2cc(C)c3nc(NC(=O)c4ccccc4)sc3c2)c(OC)c1,RET,"enzyme activity, inhibitor, radiometric",10 µM,remaining activity,98.8%
